m5-HT2A agonist = activates the mouse 5-HT2A serotonin receptor | P35363 | CHO-K1 mHTR2A beta-arrestin complementation, luminescence; percent of 30 µM serotonin response | activation, % at 7.6 µM | 360,000 compounds, 0.66% hits | AID 624169;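 active = activation above a run cutoff, the mean activation of all tested compounds plus 3 SD, cut at about 14% in these data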;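 note: 0% = plate median of compound wells and 100% = 30 µM serotonin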
MC4R barr agon = agonists of human melanocortin 4 receptor (MC4R) beta-arrestin; U2OS MC4R beta-arrestin complementation, luminescence; percent of melanotan II response, DMSO zero; activation, % at 8.9 µM; P32245; 360,000 compounds, 0.98% hits;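 active = activation above a per-plate cutoff, the mean activation of sample wells on that plate plus 3 SD, cut at about 8% in these data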
TMEM16A inh = blocks the mouse calcium-activated chloride channel TMEM16A. HEK293 TMEM16A/YFP iodide influx fluorescence, ionomycin. 310,000 compounds, 1.2% hits. normalized B-score (activity score, 25-100; higher = stronger inhibition) at 10 µM. Q8BHY3;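 active = ratio plate-corrected score three or more library SD toward inhibition, starting fluorescence score within five deviations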;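 note: score derived from kinetic fluorescence span divided by baseline fluorescence per well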
TMEM16A act = activates or potentiates the mouse TMEM16A chloride channel; Q8BHY3; B-score at 10 µM; HEK293 TMEM16A/YFP-H148Q/I152L, iodide quench fluorescence; active compounds read low; 340,000 compounds, 0.3% hits;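 active = fluorescence-ratio B-score plate-corrected deviation score at least 3 library SD below zero, with starting fluorescence score within 5 deviations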;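 note: channel opened by trigger with iodide after compound preincubation; score built on the fluorescence ratio of max minus min over baseline; more negative score means more quench and so TMEM16A activation or potentiation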
beta cell repl = inducers of beta-cell replication in MIN6 cells | 330,000 compounds, 0.29% hits | proliferation, % at 10 µM | MIN6 cells proliferation, ATPlite luminescence, 48 h; cells starved in 0.2% serum; 100% = growth in 10% serum | AID 2380;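 active = compounds whose signal lies at least 3.5 SD above the mean of all wells on their plate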;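 note: 0% = DMSO-treated cells in low-serum medium and 100% = 10% serum control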
MC4R antagonist = human MC4R antagonism in cAMP assay; inhibition, % at 6.5 µM; 360,000 compounds, 0.48% hits; P32245; MC4R-expressing cells, MTII-stimulated cAMP, LANCE TR-FRET;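 active = inhibition above its plate's cutoff, the mean of tested wells on that plate plus 3 SD, cut at about 29% in these data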;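 note: 0% = Melanotan II alone and 100% = Melanotan II plus saturating MCL0020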
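Material – human MC4R-expressing U2OS cells · Repeats – no replicates · Detection – TR-FRET with Eu-cAMP and labeled anti-cAMP, 671 nm · Times – compound 30 min, challenge 1 h, detection 1 h · Compound – single nominal compound dose of 6.5 µM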
MOR ag counter = OPRM1 agonism in mouse HTR2A counterscreen; shares compounds with m5-HT2A agonist; U2OS OPRM1 beta-arrestin PathHunter, luminescence; DMSO 0%, DAMGO 9.3 µM 100%; activation, % at 9.3 µM; 2,300 compounds, 5.3% hits; AID 624380;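 active = mean activation above the mean of DMSO-only wells plus 3 SD, cut at about 0.5% in these data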
m5-HT2A ag conf = confirmation of mouse HTR2A serotonin receptor agonists | shares compounds with m5-HT2A agonist | CHO-K1 PathHunter beta-arrestin recruitment, luminescence; DMSO 0%, 30 µM serotonin 100% | activation, % at 7.6 µM | 2,300 compounds, 19% hits | AID 624381;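 active = mean activation across triplicates above the hit threshold derived in the original primary screen, cut at about 15% in these data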
Active calls of the source: *; i = inactive; x = no result given; ! = a repeat was not active. A selection: hits, their analogues and other compounds. The true share with any hit is near 3.4%.

SMILES	m5-HT2A agonist	MC4R barr agon	TMEM16A inh	TMEM16A act	beta cell repl	MC4R antagonist	MOR ag counter	m5-HT2A ag conf
CCOC(=O)c1[nH]cnc1C(=O)N1CCN(C(=O)OC(C)(C)C)CC1	18*	-1	x	i	1	1	-1	-4
Cc1ccc(S(=O)(=O)Nc2c(C)n(C)n(-c3ccccc3)c2=O)cc1C(=O)OCC(=O)N1CCCC(C)C1 (centres undefined)	16*	-4	i	i	-1	7	-1	1
Cc1cc(C(=O)CSc2nc(N)cc(=O)[nH]2)c(C)n1CC1CCCO1 (centres undefined)	0	-1	x	i	-1	0	x	x
Cc1c(NS(=O)(=O)c2cc(C(=O)N3CCCC(C)C3)ccc2Cl)c(=O)n(-c2ccccc2)n1C (centres undefined)	1	-1	x	i	-4	3	x	x
CC(NC(=O)C(=O)c1cn(CC(=O)N2CCOCC2)c2ccccc12)c1ccccc1 (centres undefined)	10	-3	i	i	2	15	x	x
CNC(=O)Oc1ccc2c(c1)[C@]1(C)CCN(C)[C@@H]1N2C	20*!	0	i	i	-1	8	-1	-1
Cc1ccccc1NC(=O)Cc1nc(COC(=O)c2cc(Cl)ccc2O)cs1	7	3	i	i	-5	13	x	x
O=C(c1cc2nc(-c3ccco3)cc(C(F)(F)F)n2n1)N1CCCc2ccccc21	23*	-1	i	i	-3	-1	-1	-2
CC(C)N1C(=O)CCC1C(=O)NCc1cccs1 (centres undefined)	23*	-1	i	i	-4	7	-1	-3
COc1ccccc1-c1nc2c(c(SCC(=O)N3CCCCC3)n1)Cc1c(CO)cnc(C)c1O2	15*	-3	i	i	-4	-5	0	-3
CN1C2CCC1/C(=C\c1ccc(F)cc1)C(=O)/C2=C/c1ccc(F)cc1	-6	3	i	i	-6	7	x	x
CCCCN(CC)CCCNC(=O)CC1Oc2ccccc2NC1=O (centres undefined)	27*	-1	i	i	0	2	-1	90*
Cn1c(NC(=O)C[n+]2cc(-c3ccc(F)cc3)n3c2CCC3)cc(=O)n(C)c1=O	15*	0	i	i	1	5	-1	-3
COc1ccccc1-c1cnc(C(O)c2ccc(C)cc2)[nH]1 (centres undefined)	-2	-1	x	x	x	8	x	x
CS(=O)(=O)c1ccc(C(=O)NNC(=O)c2ccccc2-n2cccc2)cc1	4	-2	x	i	0	7	x	x
Nc1ncnc2c1ncn2[C@@H]1O[C@H](CNCc2ccc(-n3cccn3)cc2)[C@@H](O)[C@H]1O	3	-3	x	x	-2	1	x	x
NC(=O)c1c(NC(=O)c2ccncc2)sc2c1CCCC2	18*	-4	i	i	1	11	0	5
CCC(=O)Nc1ccc(C(=O)COC(=O)Cc2ccsc2)cc1	-5	0	x	i	-3	8	x	x
COc1cc(OC)c(/C=N/NC(N)=S)cc1Br	10	-1	i	i	0	5	x	x
O=C(COc1ccc(S(=O)(=O)N2CCCC2)cc1)NCc1ccccn1	0	0	i	i	-2	-1	x	x
CC(C)(C)c1cc(OC(=O)C2CCCC2)ccc1O	3	5	i	i	-5	-1	x	x
CCCCCCNC(=O)CCc1nc2cccnc2n1Cc1ccc(OC)cc1	3	-1	i	i	-2	8	x	x
CCN(CC(=O)Nc1c(F)cccc1F)C(=O)c1cc(S(=O)(=O)N2CCOCC2)ccc1N1CCCC1	0	1	i	i	-1	12	x	x
Cc1ccc(S(=O)(=O)C(C#N)c2nc3ccccc3nc2N2CCC(C)CC2)cc1 (centres undefined)	0	-1	x	i	x	7	x	x
